Source: ChEMBL document CHEMBL5620402, “Development of submicromolar 17β-HSD10 inhibitors and their in vitro and in vivo evaluation” (Eur J Med Chem, 2023)
Values belong to the compound of their own block, whether it stands above or below them. The source made the active and inactive calls. The rule behind the calls is not given here.

Columns and labels:
[1] = Tmax in male albino Wistar rat brain at 0.018 mg/kg, iv measured upto 1440 mins by HPLC-MS analysis; assay type: ADME, organism-based
Method in brief: (§1)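 Single tail-vein injection into male wild-type rats, 0.1 mL per 100 g body weight. Solutions were 20 or 25 μM in saline with 3% DMSO, giving 0.013 or 0.018 mg/kg. Rats were exsanguinated at 5–1440 min (9 time-points, 3 per point). Plasma and brain levels were measured by HPLC-MS. Parameters came from non-compartmental analysis; values are mean ± SE of three.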

[2] = AUC (0 to 1440 mins) in male albino Wistar rat brain at 60 mg/kg, po measured upto 1440 mins by HPLC-MS analysis; assay type: ADME, organism-based; details: in vivo, 24 h
Method in brief: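 Oral gavage via blunt needle into the stomach of male wild-type rats. Dose was 60 mg/kg from a 16 mM solution in 10% NMP, 25% Kolliphor EL and 65% saline. Rats were sacrificed at 15 time-points from 5 to 1440 min, 3 per point. Plasma and brain were analysed by HPLC-MS with non-compartmental analysis; values are mean ± SE of three.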

[3] = Apparent volume of distribution in male albino Wistar rat plasma at 0.018 mg/kg, iv measured upto 1440 mins by HPLC-MS analysis; assay type: ADME, organism-based; details: read-out: Vz; method in brief: as §1
[4] = AUC (0 to 1440 mins) in male albino Wistar rat brain at 0.018 mg/kg, iv measured upto 1440 mins by HPLC-MS analysis; assay type: ADME, organism-based; details: in vivo, 24 h; method in brief: as §1
[5] = Half life in male albino Wistar rat plasma at 0.018 mg/kg, iv measured upto 1440 mins by HPLC-MS analysis; assay type: ADME, organism-based; method in brief: as §1
[6] = Permeability coefficient in male albino Wistar rat assessed as ratio of brain AUC to plasma AUC at 0.018 mg/kg, iv measured upto 1440 mins by HPLC-MS analysis; assay type: ADME, organism-based; method in brief: as §1
[7] = AUC (0 to 1440 mins) in male albino Wistar rat plasma at 0.018 mg/kg, iv measured upto 1440 mins by HPLC-MS analysis; assay type: ADME, organism-based; details: in vivo, 24 h; method in brief: as §1
[8] = MRT in male albino Wistar rat plasma at 0.018 mg/kg, iv measured upto 1440 mins by HPLC-MS analysis; assay type: ADME, organism-based; method in brief: as §1
[9] = Cmax in male albino Wistar rat plasma at 0.018 mg/kg, iv measured upto 1440 mins by HPLC-MS analysis; assay type: ADME, organism-based; method in brief: as §1
[10] = Tmax in male albino Wistar rat plasma at 0.018 mg/kg, iv measured upto 1440 mins by HPLC-MS analysis; assay type: ADME, organism-based
Method in brief: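 Single tail-vein injection in male wild-type rats of a 25 μM dosing solution in saline with 3% DMSO, given at 0.1 mL per 100 g body weight. Three animals were killed at each of 5, 15, 30, 60, 90, 180, 240, 360 and 1440 min and exsanguinated. Plasma levels were measured by HPLC-MS. Parameters came from non-compartmental analysis, reported as mean ± SE of three.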

SH-SY5Y [11] = experiment: Reduction in glutathione level in human SH-SY5Y cells at 100 uM measured after 4 hrs by monochlorobimane assay; assay type: functional, cell-based
Method in brief: (§2)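 SH-SY5Y cells (passages 14–18) in DMEM/F12 with 15% FBS were exposed to compound (0.1–100 μM) for 4 or 24 h. Monochlorobimane was then added to a final 40 μmol/L, and fluorescence (394/490 nm) was followed for 10 min. GSH is the slope as % of control, mean ± SD, triplicate of ≥3 experiments.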

[12] = AUC (0 to 1440 mins) in male albino Wistar rat plasma at 0.013 mg/kg, iv measured upto 1440 mins by HPLC-MS analysis; assay type: ADME, organism-based; details: in vivo, 24 h; method in brief: as §1
[13] = MRT in male albino Wistar rat plasma at 0.013 mg/kg, iv measured upto 1440 mins by HPLC-MS analysis; assay type: ADME, organism-based; method in brief: as §1
[14] = Half life in male albino Wistar rat plasma at 0.013 mg/kg, iv measured upto 1440 mins by HPLC-MS analysis; assay type: ADME, organism-based; method in brief: as §1
[15] = Tmax in male albino Wistar rat brain at 0.013 mg/kg, iv measured upto 1440 mins by HPLC-MS analysis; assay type: ADME, organism-based; method in brief: as §1
[16] = Tmax in male albino Wistar rat plasma at 0.013 mg/kg, iv measured upto 1440 mins by HPLC-MS analysis; assay type: ADME, organism-based; method in brief: as §1
[17] = AUC (0 to 1440 mins) in male albino Wistar rat brain at 0.013 mg/kg, iv measured upto 1440 mins by HPLC-MS analysis; assay type: ADME, organism-based; details: in vivo, 24 h; method in brief: as §1
SH-SY5Y [18] = experiment: Reduction in dehydrogenase activity in human SH-SY5Y cells at 100 uM measured after 4 to 24 hrs by […] assay; assay type: functional, cell-based; details: time 4-24 hrs
Method in brief: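 SH-SY5Y cells (passages 14–18) in DMEM/F12 with 15% FBS were exposed to compound (0.1–100 μM) for 4 and 24 h. WST-1 reagent was added and the absorbance change at 440 nm was read over 0–1 h. Results are % of control cells, mean ± SD, triplicate of ≥3 experiments.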

[19] = Cmax in male albino Wistar rat plasma at 0.013 mg/kg, iv measured upto 1440 mins by HPLC-MS analysis; assay type: ADME, organism-based; method in brief: as §1
[20] = Cmax in male albino Wistar rat brain at 0.013 mg/kg, iv measured upto 1440 mins by HPLC-MS analysis; assay type: ADME, organism-based; method in brief: as §1
[21] = Permeability coefficient in male albino Wistar rat assessed as ratio of brain AUC to plasma AUC at 0.013 mg/kg, iv measured upto 1440 mins by HPLC-MS analysis; assay type: ADME, organism-based; method in brief: as §1
SH-SY5Y [22] = experiment: Reduction in glutathione level in human SH-SY5Y cells at 100 uM measured after 24 hrs by monochlorobimane assay; assay type: functional, cell-based; method in brief: as §2
[23] = Apparent volume of distribution in male albino Wistar rat plasma at 0.013 mg/kg, iv measured upto 1440 mins by HPLC-MS analysis; assay type: ADME, organism-based; details: read-out: Vz; method in brief: as §1

Tmax [1]: 90 min
AUC [2]: 20135 pmol·min
Vd [3]: 135 L/kg
AUC [4]: 34 pmol·min
half-life [5]: 29.4 min
Kp at 24 h [6]: 0.002
AUC [7]: 18961 pmol·min
MRT [8]: 15.7 min
Cmax [9]: 1.54 nM
Tmax [10]: 5 min
SMILES: O=C(Nc1ccc(O)c(Cl)c1)Nc1nc2ccc(C(=O)O)cc2s1

AUC [2]: 15749 pmol·min
AUC [12]: 5832 pmol·min
MRT [13]: 24.5 min
half-life [14]: 15.8 min
Tmax [15]: 956 min
Tmax [16]: 5 min
AUC [17]: 3299 pmol·min
Cmax [19]: 0.389 nM
Cmax [20]: 0.0126 nM
Kp at 24 h [21]: 0.566
Vd [23]: 147 L/kg
SMILES: CC(=O)Nc1ccc2nc(NC(=O)Nc3ccc(O)c(Cl)c3)sc2c1
inhibition (SH-SY5Y [11]): Active
inhibition (SH-SY5Y [18]): Active
inhibition (SH-SY5Y [22]): inactive
